Assay results from different studies.
Protocols differ between the studies behind these lines.
Target: cAMP-dependent protein kinase catalytic subunit alpha (PRKACA, Homo sapiens, UniProt P17612)

SMILES	test	conditions	quantity	value
CO[C@@H]1[C@H](N(C)C(=O)c2ccccc2)C[C@H]2O[C@]1(C)n1c3ccccc3c3c4c(c5c6ccccc6n2c5c31)C(=O)NC4	enzyme activity, inhibitor	1 µM	inhibition	59%
CCCCC(=O)Nc1ccc(-c2ccc3ncn(CCC)c(=O)c3c2)cn1	binding, competition with immobilised ligand	0.5 µM	remaining binding	97%
CN1CCN(C(=O)c2ccc(NC(=O)Nc3ccc(N(C)c4ccnc(Nc5ccc(CS(C)(=O)=O)cc5)n4)cc3)cc2)CC1	cell-free assay	1 µM	remaining signal	100%
COc1ccc2oc(-c3ccc4nc(N)oc4c3)c/c(=N\c3ccccc3NC(=O)CCN)c2c1	binding	1 µM	remaining binding	111%
N#Cc1ccc(NC(=O)Nc2ccccc2)cc1	cell-free assay, competition with immobilised ligand	25 µM	remaining binding	85%
COc1ccc2[nH]c3c4[nH]c5ccc(OC)cc5c4c4c(c3c2c1)C(=O)NC4=O	cell-free assay	1 µM	remaining signal	87%
C=CC(=O)N1CCC([C@@H]2CCNc3c(C(N)=O)c(-c4ccc(Oc5ccccc5)cc4)nn32)CC1	enzyme activity, inhibitor	1 µM	inhibition	9%
C#Cc1cnc(Nc2ccnc(CO)c2)nc1Nc1ccccc1S(C)(=O)=NC#N (centres unmarked)	cell-free assay	1 µM	remaining signal	100%
